# Measured values collected from several papers.
# Lines come from different studies, so protocols differ.
# Target: Serine/threonine-protein kinase LATS1 (LATS1, Homo sapiens, UniProt O95835)
# Sequence (O95835 1-1130, as in one of the studies): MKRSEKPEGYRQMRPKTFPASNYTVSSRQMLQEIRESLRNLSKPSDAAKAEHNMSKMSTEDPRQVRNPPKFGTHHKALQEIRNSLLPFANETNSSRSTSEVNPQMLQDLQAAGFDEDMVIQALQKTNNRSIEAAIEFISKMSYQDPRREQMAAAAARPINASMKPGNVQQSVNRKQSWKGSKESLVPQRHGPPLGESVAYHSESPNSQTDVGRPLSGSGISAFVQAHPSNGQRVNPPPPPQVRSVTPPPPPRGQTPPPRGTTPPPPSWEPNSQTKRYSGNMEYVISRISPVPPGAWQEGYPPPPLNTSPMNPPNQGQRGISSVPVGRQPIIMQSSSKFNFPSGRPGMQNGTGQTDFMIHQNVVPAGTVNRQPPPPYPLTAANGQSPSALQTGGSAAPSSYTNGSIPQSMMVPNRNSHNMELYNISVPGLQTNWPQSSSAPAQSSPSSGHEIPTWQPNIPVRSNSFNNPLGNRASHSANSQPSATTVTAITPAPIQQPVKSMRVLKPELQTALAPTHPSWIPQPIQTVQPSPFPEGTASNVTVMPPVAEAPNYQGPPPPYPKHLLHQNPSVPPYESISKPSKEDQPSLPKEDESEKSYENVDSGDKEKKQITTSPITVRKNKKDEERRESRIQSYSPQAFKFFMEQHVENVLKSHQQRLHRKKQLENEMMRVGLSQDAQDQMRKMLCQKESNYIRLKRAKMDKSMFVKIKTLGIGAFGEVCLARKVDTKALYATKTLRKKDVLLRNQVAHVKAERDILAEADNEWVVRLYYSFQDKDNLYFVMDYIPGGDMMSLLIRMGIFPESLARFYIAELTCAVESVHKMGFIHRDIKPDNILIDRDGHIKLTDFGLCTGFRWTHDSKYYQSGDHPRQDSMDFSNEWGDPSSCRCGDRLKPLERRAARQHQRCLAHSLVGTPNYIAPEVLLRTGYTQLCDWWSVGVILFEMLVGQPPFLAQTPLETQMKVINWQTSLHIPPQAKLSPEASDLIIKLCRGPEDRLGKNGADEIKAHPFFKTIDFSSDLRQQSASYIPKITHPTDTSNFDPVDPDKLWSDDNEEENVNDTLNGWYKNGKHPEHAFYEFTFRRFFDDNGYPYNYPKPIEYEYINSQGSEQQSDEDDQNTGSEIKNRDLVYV
SMILES,assay,conditions,remaining binding [%]
c1cnn2ncc(-c3ccnc(N4CCC45COC5)n3)c2c1,binding,1 µM,88
NS(=O)(=O)c1cc(NC(=O)Cc2ccccc2)ccc1Oc1cccc(Cl)c1,"cell-free assay, competition with immobilised ligand",1 µM,79
O=C(Nc1c[nH]nc1C(=O)NC1CCNCC1)c1cc(F)cc(F)c1,"binding, competition with immobilised ligand",1 µM,100
Cc1cc(NC(=O)c2cccc(S(F)(F)(F)(F)F)c2)cc(-n2ccn3nc(-c4cccnc4)cc23)c1,"cell-free assay, competition with immobilised ligand",1 µM,100
CN(c1nccc(-c2cnn3ncccc23)n1)C1CC1,binding,1 µM,82
N#Cc1ccc(Nc2ccc3[nH]c(=O)[nH]c3c2)c(Cl)c1,"cell-free assay, competition with immobilised ligand",1 µM,76
C=CC(=O)N1CCC(C(=O)NCC(=O)N2CCN(c3nc(-c4cnc(N)nc4C(F)F)nc(N4CCOCC4)n3)CC2)CC1,"binding, competition with immobilised ligand",1 µM,100
O=C(c1ccc(Nc2nccc(-c3cc4ccccc4s3)n2)cc1)N1CCC(N2CCCC2)CC1,"binding, competition with immobilised ligand",1 µM,93
O=C(O)[C@@H]1[C@@H](Cn2nnc3ccccc3c2=O)CC[C@H]1C(=O)c1ccc(OCCC2CCOCC2)cc1,"cell-free assay, competition with immobilised ligand",1 µM,90
COc1ccnn2ncc(-c3ccnc(N(C)C)n3)c12,binding,1 µM,100
O=C(NCCCC1CCCCC1)c1ccc(CNC(=O)c2cnn(-c3ccccc3)c2C(F)(F)F)cc1,"cell-free assay, competition with immobilised ligand",0.1 µM,100
O=C(NCCCN1CCOCC1)c1ccc(Nc2nccc(-c3cc4ccccc4s3)n2)cc1,"binding, competition with immobilised ligand",1 µM,100
COc1cnc(Nc2cccc(S(N)(=O)=O)c2)nc1N1CCN(c2ccccc2)CC1,"binding, competition with immobilised ligand",1 µM,100
N[C@@H]1CCN(c2nccc(-c3cnn4ncccc34)n2)C1,binding,1 µM,100
COc1ncc2cc3ccccc3nc2c1C#N,"cell-free assay, competition with immobilised ligand",5 µM,93
C[C@@H]1CCN(c2nccc(-c3cnn4ncccc34)n2)C1,binding,1 µM,100
FC(F)(F)Oc1cccc(-c2cnc3ccc(-c4ccncc4)nn23)c1,"cell-free assay, competition with immobilised ligand",5 µM,100
Cc1cnn2ncc(-c3ccnc(N(C)C)n3)c2c1,binding,1 µM,48
COc1cnc(Nc2cccc(S(N)(=O)=O)c2)nc1N1CCN(c2ccccc2)C(=O)C1,"binding, competition with immobilised ligand",1 µM,90
O=C(O)c1cc(-c2ccc(C3CCNCC3)cc2)c2ccc(-c3ccc(C(F)(F)F)cc3)cc2c1,"cell-free assay, competition with immobilised ligand",1 µM,88
